The values below come from ChEMBL document CHEMBL1833929, “Design, synthesis and anticancer activity of novel dihydrobenzofuro[4,5-b][1,8]naphthyridin-6-one derivatives” (Bioorg Med Chem Lett, 2011).

Structures are written as SMILES.

Assay [1] relates to LNCaP. In words: Cytotoxicity against androgen receptor-positive human LNCAP cells after 48 hrs by MTT assay. Format: functional, cell-based. Put shortly:
(§1)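 Cells kept in RPMI-1640 with 10% heat-inactivated FBS, 1.25 mM HEPES and 1% penicillin/streptomycin. Seeded at 2×10^3 cells/well and grown 48 h, then treated with a range of concentrations for 24 or 48 h. MTT (5 mg/mL) added for 4 h at 37 °C, formazan dissolved in DMSO, absorbance read at 540 nm. Triplicate. IC50 from log concentration vs % viability loss; doxorubicin reference.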
For orientation: Formazan colour is commonly taken as a measure of viable cells.

Assay [2] relates to DU-145. Nature of the assay: Cytotoxicity against human DU145 cells after 24 hrs by MTT assay. In kind it is functional, cell-based. As to conditions: DU-145, 24 h. Put shortly: as §1
Assay [3] can be described thus: Cytotoxicity against human MCF7/ADR cells after 24 hrs by MTT assay. As to conditions: NCI/ADR-RES. In kind it is functional, cell-based. Put shortly:
as §1

The subject of assay [4] is DU-145. In words: Cytotoxicity against human DU145 cells after 48 hrs by MTT assay. In kind it is functional, cell-based. As to conditions: DU-145, 48 h. Put shortly: as §1
Assay [5] in a line: Cell cycle arrest in human MCF7/ADR cells assessed as accumulation at G2/M phase at 5 uM after 48 hrs using propidium iodide staining by flow cytometry (reference value: 22.51 +/- 1.5 %). Format: functional, cell-based. As to conditions: NCI/ADR-RES. The method in brief:
(§2)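 MCF-7/ADR cells exposed to test agent for 48 h, collected, washed and suspended in cold PBS. Fixed in chilled 75% methanol, then stained with PI solution (100 µg/mL RNase, 10 µg/mL PI in PBS). Phase distribution (G1, S, G2/M) determined by flow cytometry. Mean ± SEM of three independent experiments; one-way ANOVA with Newman–Keuls post hoc test, p<0.05.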

A short description of assay [6]: Cell cycle arrest in human MCF7/ADR cells assessed as accumulation at S phase at 5 uM after 48 hrs using propidium iodide staining by flow cytometry (reference value: 15.34 +/- 0.98 %). Format: functional, cell-based. As to conditions: NCI/ADR-RES. Put shortly: as §2
A general note: Flow cytometry measures light scatter and fluorescence of single cells or particles in a stream.

The test system of assay [7] is PC-3. In words: Cytotoxicity against androgen receptor-negative human PC3 cells after 48 hrs by MTT assay. Format: functional, cell-based. As to conditions: PC-3, 48 h. The method in brief: as §1
The nature of assay [8]: Cytotoxicity against human MCF7/ADR cells after 48 hrs by MTT assay. Format: functional, cell-based. As to conditions: NCI/ADR-RES. The method in brief: as §1
Assay [9] has as its system LNCaP. In words: Cytotoxicity against androgen receptor-positive human LNCAP cells after 24 hrs by MTT assay. In kind it is functional, cell-based. The method in brief:
as §1

For assay [10], the system named is PC-3. Nature of the assay: Cytotoxicity against androgen receptor-negative human PC3 cells after 24 hrs by MTT assay. In kind it is functional, cell-based. As to conditions: PC-3, 24 h. The method in brief: as §1
A short description of assay [11]: Cell cycle arrest in human MCF7/ADR cells assessed as accumulation at G1 phase at 5 uM after 48 hrs using propidium iodide staining by flow cytometry (reference value: 62.15 +/- 3.14 %). In kind it is functional, cell-based. As to conditions: NCI/ADR-RES. The method in brief:
as §2

Assay [12] can be described thus: Cell cycle arrest in human MCF7/ADR cells assessed as accumulation at G2/M phase at 0.1 uM after 48 hrs using propidium iodide staining by flow cytometry (reference value: 22.51 +/- 1.5 %). Format: functional, cell-based. As to conditions: NCI/ADR-RES. Put shortly:
as §2

A short description of assay [13]: Cell cycle arrest in human MCF7/ADR cells assessed as accumulation at S phase at 0.1 uM after 48 hrs using propidium iodide staining by flow cytometry (reference value: 15.34 +/- 0.98 %). Format: functional, cell-based. As to conditions: NCI/ADR-RES. Put shortly:
as §2

Assay [14] deals with MCF7. In words: Cytotoxicity against estrogen receptor-positive human MCF7 cells after 24 hrs by MTT assay. As to conditions: MCF7, 24 h. Format: functional, cell-based. Put shortly:
as §1

The nature of assay [15]: Cell cycle arrest in human MCF7/ADR cells assessed as accumulation at G2/M phase at 0.2 uM after 48 hrs using propidium iodide staining by flow cytometry (reference value: 22.51 +/- 1.5 %). In kind it is functional, cell-based. As to conditions: NCI/ADR-RES. Put shortly: as §2
Assay [16] concerns MCF7. Nature of the assay: Cytotoxicity against estrogen receptor-positive human MCF7 cells after 48 hrs by MTT assay. Format: functional, cell-based. As to conditions: MCF7, 48 h. Put shortly:
as §1

Assay [17] in a line: Cell cycle arrest in human MCF7/ADR cells assessed as accumulation at G2/M phase at 0.05 uM after 48 hrs using propidium iodide staining by flow cytometry (reference value: 22.51 +/- 1.5 %). In kind it is functional, cell-based. As to conditions: NCI/ADR-RES. Put shortly: as §2
Assay [18] in a line: Cell cycle arrest in human MCF7/ADR cells assessed as accumulation at G1 phase at 0.05 uM after 48 hrs using propidium iodide staining by flow cytometry (reference value: 62.15 +/- 3.14 %). Format: functional, cell-based. As to conditions: NCI/ADR-RES. The method in brief:
as §2

The nature of assay [19]: Cell cycle arrest in human MCF7/ADR cells assessed as accumulation at S phase at 0.2 uM after 48 hrs using propidium iodide staining by flow cytometry (reference value: 15.34 +/- 0.98 %). In kind it is functional, cell-based. As to conditions: NCI/ADR-RES. Put shortly:
as §2

Assay [20] can be described thus: Cell cycle arrest in human MCF7/ADR cells assessed as accumulation at G1 phase at 0.2 uM after 48 hrs using propidium iodide staining by flow cytometry (reference value: 62.15 +/- 3.14 %). In kind it is functional, cell-based. As to conditions: NCI/ADR-RES. Put shortly:
as §2

Assay [21] in a line: Cell cycle arrest in human MCF7/ADR cells assessed as accumulation at S phase at 0.05 uM after 48 hrs using propidium iodide staining by flow cytometry (reference value: 15.34 +/- 0.98 %). Format: functional, cell-based. As to conditions: NCI/ADR-RES. The method in brief:
as §2

Assay [22] in a line: Cell cycle arrest in human MCF7/ADR cells assessed as accumulation at G1 phase at 0.1 uM after 48 hrs using propidium iodide staining by flow cytometry (reference value: 62.15 +/- 3.14 %). In kind it is functional, cell-based. As to conditions: NCI/ADR-RES. Put shortly:
as §2

Another assay concerns NCI/ADR-RES. Nature of the assay: Ratio of IC50 for androgen receptor-negative human PC3 cells to IC50 for human MCF7/ADR cells. Format: functional.
Assay [23] has as its system LNCaP. In words: Ratio of IC50 for androgen receptor-negative human PC3 cells to IC50 for androgen receptor-positive human LNCAP cells. In kind it is functional.
In assay [24] the test system is MCF7. In words: Ratio of doxorubicin IC50 to compound IC50 for estrogen receptor-positive human MCF7 cells after 48 hrs by MTT assay. In kind it is functional.
For assay [25], the system named is DU-145. Nature of the assay: Ratio of IC50 for androgen receptor-negative human PC3 cells to IC50 for human DU145 cells. In kind it is functional.
In assay [26] the test system is MCF7. In words: Ratio of IC50 for androgen receptor-negative human PC3 cells to IC50 for estrogen receptor-positive human MCF7 cells. Format: functional.

The IC50 is the point on the concentration scale where inhibition reaches its midpoint. High values mean a need for much substance, low ones inhibition by little substance. `COc1cccc2c1C(=O)c1c(O)c3c(c(O)c1C2=O)C[C@@](O)(C(=O)CO)C[C@@H]3O[C@H]1C[C@H](N)[C@H](O)[C@H](C)O1` [DOXORUBICIN]: the IC50 was 1660 nM with LNCaP [1]; 6240 nM in the assay with DU-145 [2]; over 20000 nM in assay [3]; 580 nM with DU-145 [4]; 1220 nM with PC-3 [7]; 13600 nM in assay [8]. For the same compound, the values for the IC50 in the assay with LNCaP [9] and in the assay with PC-3 [10] were 7420 nM and 4100 nM, respectively. The Activity in assay [5] was 24.6%; in assay [6], 21.9%; in assay [11], 53.3%.
In the case of `COc1cc2c(c3c1c(=O)c1cccnc1n3C)C[C@H]([C@@]1(C)CO1)O2` (racemic), the IC50 in the assay on LNCaP [1] came out at 140 nM; in the assay with DU-145 [2], 550 nM; in the assay on MCF7 [14], 660 nM; in assay [3] it was 490 nM; in the assay on DU-145 [4], 150 nM; with MCF7 [16], 260 nM. For the same compound, the IC50 in the assay with PC-3 [7] amounted to 300 nM; in assay [8], 150 nM; with LNCaP [9], 480 nM; in the assay on PC-3 [10], 560 nM. Further, the Activity in assay [12] was 33.7%; in assay [13], 8.97%; in assay [15], 41.1%; in assay [17] it was 24.1%; in [18] it was 63.5%; in assay [19], 7.68%. The Activity turned out to be 51.2% in [20], 12.4% in [21] and 57.4% in assay [22].
Regarding `COc1cc2c(c3c1c(=O)c1cccnc1n3C)C[C@H]([C@]1(C)CO1)O2` (racemic), the IC50 turned out to be 860 nM with LNCaP [1]; 2360 nM in the assay with DU-145 [2]; 1840 nM with MCF7 [14]; 2210 nM in assay [3]; 840 nM in the assay with DU-145 [4]; 1020 nM in the assay with MCF7 [16]. In addition, the IC50 with PC-3 [7] came to 2150 nM; in assay [8], 920 nM; in the assay with LNCaP [9], 2480 nM; with PC-3 [10] it was 4670 nM. Besides, the Activity was determined as 21.8% in assay [12]; 13.6% in assay [13]; 28.3% in [15]; 20.5% in assay [17]; 68.4% in [18]; 16.6% in assay [19]. The Activity worked out at 55.2% in [20], 11.2% in assay [21] and 64.6% in assay [22]. Further, the “Ratio IC50” value in the assay with NCI/ADR-RES turned out to be 2; in the assay on LNCaP [23] it was 2; in the assay on MCF7 [24], 1.5; in the assay on DU-145 [25], 2; in the assay on MCF7 [26] it was 2.
